Test results: publication PMC3557599 (Toxicology and applied pharmacology, 2012)
Read-outs that look alike come from different tables or passages of the source.

How the values were obtained:
[1] = test system: rats; conditions: 230 µmol/kg b.w. ref Lash et al., 1994; cited from earlier work
[2] = Reaction with GSH in the presence of filtered rat liver cytosol; type: in vitro ADME; conditions: for Half-life +GSH + Cytosol: 0.459 mM compound, 1.53 mM GSH, filtered rat liver cytosol 2 mg/mL, 37°C; for reduction of half-life in the presence of liver cytosol: +GSH + cytosol vs +GSH alone
Procedure, shortened: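 Rat liver cytosol came from male Sprague-Dawley rats (180–225 g). It was filtered three times through centrifugal filters with pH 7.4 phosphate buffer to strip GSH and small molecules, and protein was measured by Lowry. Test compound (0.459 mM), GSH (1.53 mM) and cytosol (2 mg/mL) were incubated at 37°C. Aliquots were taken every 2.5 or 5 min, TFA-acidified, and run on C18 HPLC with UV detection. Diastereomer half-lives came from first-order kinetics.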

[3] = test system: male Sprague-Dawley rats; type: in vivo, rat; conditions: 230 µmol/kg b.w. i.p.; for BUN levels compared to control (saline-treated) rats / AST and ALT levels: 24 h after dosing; for AST and ALT levels: vs saline-treated rats; for Urine protein/creatinine ratio: vs saline; for urine volume: saline-treated rats 0.20 ± 0.04 dL; for nephrotoxicity based on the biochemical endpoints assayed: equimolar comparison
[4] = ref Commandeur et al., 1991; cited from earlier work
[5] = test system: kidneys of male rats; experiment: Kidney histopathology, grading of tubular necrosis in inner and outer zone; type: in vivo, rat; conditions: 230 µmol/kg b.w. i.p., 24 h post treatment
[6] = test system: isolated rat renal proximal tubule cells; conditions: cited from earlier work
[7] = Reactivity toward GSH in phosphate buffer pH 7.4 at 37°C; type: physicochemical
Procedure, shortened: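 Test compound (0.459 mM) and GSH (1.53 mM) were incubated in 0.1 M KH2PO4/0.1 M KCl/5 mM Na2EDTA, pH 7.4, in a shaking bath at 37°C. Aliquots were taken every 5–10 min for up to 60 min and TFA-acidified. Analysis was C18 HPLC with an acetonitrile/0.1% TFA gradient, reading UV 220 nm for sulfoxide loss and 260 nm for products. Diastereomer half-lives came from first-order kinetics. Conjugates (3 mM compound, 10 mM GSH, 1 h) were isolated and identified by positive-ESI LC/MS-TOF.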

Molecule | Half-life +GSH + Cytosol [2] [min] | reduction of half-life in the presence of liver cytosol [2] [fold] | BUN levels compared to control (saline-treated) rats [3] | kidney region primarily affected by lesions [5] | reaction with GSH (formation of glutathione conjugates) [7] | further results
N[C@@H](CSC(Cl)=CCl)C(=O)O [DCVC, S-(1,2-dichlorovinyl)-L-cysteine] |  |  |  |  |  | kidney histopathology [1]: scattered, patchy foci of tubular necrosis
CC(=O)N[C@@H](C[S+]([O-])C(Cl)=CCl)C(=O)O (single isomer, unassigned) [NA-DCVCS II, N-acetyl-S-(1,2-dichlorovinyl)-L-cysteine sulfoxide] | 2.3 | 10 |  |  |  | 
CC(=O)N[C@@H](CSC(Cl)=CCl)C(=O)O [NA-DCVC, N-Acetyl-S-(1,2-dichlorovinyl)-L-cysteine] |  |  | approximately 3 fold | cortico-medullary proximal tubules (S2–S3 segments) | not reactive with GSH | Urinary excretion of glucose over 24 h compared to saline-treated rats [3]: 113 fold; AST and ALT levels [3]: not different from saline-treated rats; Urine protein/creatinine ratio ([3]; 24 h urine): elevated; urine volume ([3]; 24 h urine): 0.32 ± 0.11 dL; nephrotoxicity based on the biochemical endpoints assayed [3]: less nephrotoxic than DCVCS; mutagenicity in the Ames test [4]: strong mutagen; cytotoxicity ([6]; isolated rat proximal tubule cells ref Commandeur et al., 1991): less cytotoxic then DCVC
S-(1,2-dichlorovinyl)-L-cysteine sulfoxide [DCVCS, reference compound] |  |  | 7 fold | outer cortical proximal tubules (S1–S2 segments) | the corresponding glutathione conjugates were detected | anuric rats ([3]; 24 h): two out of the four; Glucose excretion ([3]; 24 h urine, rats anuric or producing little urine): not different than saline-treated rats; urine volume ([3]; 24 h urine): 0.05 ± 0.07 dL
S-(1,2-dichlorovinyl)-L-cysteine sulfoxide [DCVCS I, reference compound] | 1.4 | 10 |  |  |  | 
CC(=O)N[C@@H](C[S+]([O-])C(Cl)=CCl)C(=O)O (stereo partly drawn) [NA-DCVCS, N-acetyl-S-(1,2-dichlorovinyl)-L-cysteine sulfoxide] |  |  | approximately 3 fold | cortico-medullary proximal tubules (S2–S3 segments) | the corresponding glutathione conjugates were detected | Urinary excretion of glucose over 24 h compared to saline-treated rats [3]: 89 fold; AST and ALT levels [3]: not different from saline-treated rats; Urine protein/creatinine ratio ([3]; 24 h urine): elevated; nephrotoxicity based on the biochemical endpoints assayed [3]: less nephrotoxic than DCVCS; cytotoxicity ([6]; isolated rat renal proximal tubule cells ref Werner et al., 1996): more cytotoxic than NA-DCVC
S-(1,2-dichlorovinyl)-L-cysteine sulfoxide [DCVCS II, reference compound] | 3.1 | 2 |  |  |  | 
CC(=O)N[C@@H](C[S+]([O-])C(Cl)=CCl)C(=O)O (single isomer, unassigned) [NA-DCVCS I, N-acetyl-S-(1,2-dichlorovinyl)-L-cysteine sulfoxide] | 5.4 | 2 |  |  |  | 
